In the RNAGym collection of RNA variant scans (doi:10.1126/science.aae0568):
This sample holds only a part of the variants without activity.

B1: tRNA (parent)
chain: GUUCCGUUGGCGUAAUGGUAACGCGUCUCCCUCCUAAGGAGAAGACUGCGGGUUCGAGUCCCGUACGGAACG

Variants of: B1
Test: yeast fitness relative to wild type (ratio to wild type); higher = fitter; tRNA-Arg(CCU), competitive growth, 37 C, YPD
How it was run: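 Amplicons of the tRNA-Arg(CCU) gene were sequenced, 100-nucleotide paired-end, from the start population and from each end population of a pooled yeast competition. The competition, in six parallel replicates, lasted 24 hours in YPD at 37°C. Fitness relative to wild type was calculated from changes in genotype frequencies. Genotypes had to have ≥ 100 starting reads, and estimates < 0.5 were set to 0.5.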
For C4U U16C A69C, the yeast fitness was 0.774. C4U U16A G23A A36G C49G C61A showed a yeast fitness of at most 0.5. For C5A A15U U47C, the yeast fitness was at most 0.5. Work on C4U U8A A37C yielded a yeast fitness of 0.821. With C4U G25A G41A G56C A65C the yeast fitness was at most 0.5. C4U U16G U47G showed a yeast fitness of 0.602. Variant C4U U8C A42C has a yeast fitness of 0.539. Work on C4U U8C A42G yielded a yeast fitness of 0.69. In the case of C4U G17C U47C C49A, the yeast fitness is reported as at most 0.5. C4U G18A G23C C24G C46G A57G showed a yeast fitness of at most 0.5. Work on C4U U8A A14U A20C A36C A43C G58C C61A yielded a yeast fitness of at most 0.5. C5A A15C C66U showed a yeast fitness of at most 0.5. C4U G23C G39C G44A G67A gave a yeast fitness of at most 0.5. With C4U U8A U32G U35A G68U the yeast fitness was at most 0.5. C4U G10C U35C G41A showed a yeast fitness of at most 0.5. In the case of C4U G18C C46U C60G, the yeast fitness is reported as at most 0.5. In the case of C5A A15G C33A, the yeast fitness is reported as at most 0.5. C4U U16C A42G gave a yeast fitness of 0.72. In the case of C4U U16C A42C, the yeast fitness is reported as 0.579. In the case of C4U G18C, the yeast fitness is reported as 0.651. In the case of C4U U26A G56A, the yeast fitness is reported as 0.632. Variant C4U U8A C30U U32G U35A C62U A69C has a yeast fitness of at most 0.5. With C5A A14C A36G G39C C46A A65C the yeast fitness was at most 0.5. C4U U16C C61U showed a yeast fitness of 0.737. With C4U U16A A37C the yeast fitness was at most 0.5. For C4U G18C C24U C61G, the yeast fitness was at most 0.5. C4U G12A A20G C22U C62U A65C gave a yeast fitness of at most 0.5. In the case of C4U G41C A65G, the yeast fitness is reported as 0.65. Variant C4U G12C C46U G50A has a yeast fitness of 0.608. Work on C4U U7A G10C C27G U32A yielded a yeast fitness of at most 0.5. Work on C4U U16G A69C yielded a yeast fitness of 0.645. C4U G17C G44A C61U gave a yeast fitness of 0.556. C4U U26G C29U U47C A65U showed a yeast fitness of at most 0.5. C5A A20C C29G A65U gave a yeast fitness of at most 0.5. C4U G12A C27G C34A C49G showed a yeast fitness of at most 0.5. Variant C5A A14G A40G G41A A45U U53C A57C has a yeast fitness of at most 0.5. C4U U16A A20C U54A G67U showed a yeast fitness of at most 0.5. C4U G10C U35C G41A C62G A70U gave a yeast fitness of at most 0.5. For C4U U8G G12A, the yeast fitness was 0.539. Work on C5A A20G U35G G41A G56A A70C yielded a yeast fitness of at most 0.5. With C5A A15G C33A C61U the yeast fitness was 0.531. For C4U U7A U8A A65U, the yeast fitness was at most 0.5. Work on C4U U26G C29U A65U G68A yielded a yeast fitness of at most 0.5. C5A A20U C27G G41A A57U U64A showed a yeast fitness of 0.642. In the case of C4U U26C A36C, the yeast fitness is reported as at most 0.5. C4U G58C U64A showed a yeast fitness of 0.848. C4U U28C C49G gave a yeast fitness of 0.598. C4U U26A C33A C34G gave a yeast fitness of at most 0.5. Variant C4U G17A U19G A21G A43G G63A has a yeast fitness of at most 0.5. Work on C4U G23C C29G C31G yielded a yeast fitness of at most 0.5. In the case of C4U U28C C49G C61U, the yeast fitness is reported as at most 0.5. C5A A15C A69U gave a yeast fitness of 0.552. For C4U G17A G18A C34U G56C, the yeast fitness was at most 0.5. With C4U U19C A40U the yeast fitness was 0.674. For C4U G25C G67A, the yeast fitness was 0.719. Work on C4U U19A G50A G68U yielded a yeast fitness of at most 0.5. Work on C4U U8C A20G A43C C49A C66A yielded a yeast fitness of at most 0.5. C4U G25A G56A gave a yeast fitness of 0.645. For C4U U32C C34U G38A, the yeast fitness was at most 0.5. C4U G25A showed a yeast fitness of 0.895. In the case of C4U U32A A57C, the yeast fitness is reported as at most 0.5. With C4U U7G A14U the yeast fitness was at most 0.5. In the case of C4U U32A C49U, the yeast fitness is reported as 0.61. C4U G39A G67A showed a yeast fitness of 0.61. In the case of C5A A14G C24A G63A A69U, the yeast fitness is reported as at most 0.5. C4U U16A G23A A36G C49G showed a yeast fitness of at most 0.5. Work on C4U G12A A20G C22U C55U A65U yielded a yeast fitness of 0.53. C4U U16C G48C showed a yeast fitness of 0.702. Work on C5A A15G yielded a yeast fitness of 0.779. For C5A A15U, the yeast fitness was 0.626. For C4U G10C C31G G50C C66U, the yeast fitness was at most 0.5. C5A A15U A21U C61U A69C gave a yeast fitness of at most 0.5. For C5A A20C, the yeast fitness was 0.799. C5A A20G gave a yeast fitness of 0.933. Variant C4U U54A has a yeast fitness of 0.627. In the case of C4U G17C C22U A37C, the yeast fitness is reported as at most 0.5. For C4U U47A C61A, the yeast fitness was 0.93. With C4U U7G C34G A70U the yeast fitness was at most 0.5. In the case of C4U G23C C49A G68C, the yeast fitness is reported as at most 0.5. For C4U G25A G50C U54C, the yeast fitness was at most 0.5. C5A A20U A21U C34G A65G G67A showed a yeast fitness of at most 0.5. C4U G39C C60U gave a yeast fitness of at most 0.5. C4U G18C A21G A57C showed a yeast fitness of at most 0.5. Work on C5A A20U A36G yielded a yeast fitness of at most 0.5. C4U U19C C29A A70U gave a yeast fitness of 0.632. C4U U8A A20G C24A G52C showed a yeast fitness of 0.598. For C4U G48A G52C U54C, the yeast fitness was at most 0.5. C4U G39C G48C gave a yeast fitness of 0.537. C5A A14G A43U showed a yeast fitness of at most 0.5. C4U U35C C61A gave a yeast fitness of 0.555. In the case of C4U G51C G58A U59G, the yeast fitness is reported as at most 0.5. C4U U35A A36U C61U gave a yeast fitness of at most 0.5. C4U G41A A42C gave a yeast fitness of at most 0.5. With C4U G23C G39C G44A the yeast fitness was at most 0.5. For C4U G18A G23C C24G C46G, the yeast fitness was at most 0.5. For C4U U7A C30G C34G A40C C66A A69C, the yeast fitness was 0.559. With C4U U28G A57G A69C the yeast fitness was at most 0.5. Variant C4U U26A A37G has a yeast fitness of at most 0.5. C4U G23C A36C A70U showed a yeast fitness of at most 0.5. For C4U G12C A45C C49U, the yeast fitness was at most 0.5. Variant C4U G25A G48C C62A has a yeast fitness of 0.551. For C4U G44C C46A G56C, the yeast fitness was at most 0.5. C4U G44C A70C gave a yeast fitness of 0.782. C4U U26G U59C C62A gave a yeast fitness of 0.679. For C4U G39C C49U, the yeast fitness was 0.62. C4U G18C A45U G52A A65U showed a yeast fitness of at most 0.5. C5A A20G C30A A40U G41C C61G G63C gave a yeast fitness of 0.565. For C4U G25A A70U, the yeast fitness was 0.77. Variant C4U U26A A37G C66G has a yeast fitness of at most 0.5. For C4U G18C C27U C33G A43C A70U, the yeast fitness was 0.659. With C4U U13C C30G C55U the yeast fitness was 0.761. Work on C4U U26A C31G yielded a yeast fitness of 0.603. For C4U U8A U13C A57U C60G G68C, the yeast fitness was at most 0.5. Variant C4U U28C C30A has a yeast fitness of 0.755. C4U U7C G23A A40U A42C gave a yeast fitness of at most 0.5. C4U G51C U59G gave a yeast fitness of 0.557. For C5A A15G G18C C29A U54A A65C, the yeast fitness was at most 0.5. For C4U G25A A69C, the yeast fitness was 0.761. With C4U U19A C29U C33G C62A the yeast fitness was at most 0.5. For C4U G41C C55G, the yeast fitness was 0.539. Variant C4U G67A has a yeast fitness of 0.904. C4U G12A C27G C34A C49A C66U gave a yeast fitness of at most 0.5. With C4U U8G G12A U54G the yeast fitness was at most 0.5. C5A A20C C22A A36C A69U showed a yeast fitness of 0.587. With C5A A15G C24G C29U C34G U35C C46G the yeast fitness was 0.527. In the case of C4U G18C G38A A40C, the yeast fitness is reported as 0.545. Work on C4U G18A A20G G23C C24G C46G yielded a yeast fitness of at most 0.5. For C4U G17A C22U, the yeast fitness was at most 0.5. C4U U26G C29U A65U gave a yeast fitness of at most 0.5. In the case of C4U G10U C24U, the yeast fitness is reported as 0.625. Work on C4U U13G A36U yielded a yeast fitness of 0.655. In the case of C4U U7G C34G, the yeast fitness is reported as 0.554. With C4U U7C C49G the yeast fitness was 0.534. Work on C4U G48C C55G A69U yielded a yeast fitness of at most 0.5. Work on C5A A14C A15G G58C C60U C66G yielded a yeast fitness of at most 0.5. For C4U G18C G51A C66A, the yeast fitness was at most 0.5. Work on C5A A20U A37G yielded a yeast fitness of at most 0.5. C4U U28A showed a yeast fitness of 0.749. C4U G12C showed a yeast fitness of 0.884. C4U U13A A14U C29U C30U A37G showed a yeast fitness of at most 0.5. Work on C5A A14C A15G C49A yielded a yeast fitness of 0.572. For C5A A20U C31G C49G, the yeast fitness was at most 0.5. For C4U G63U, the yeast fitness was 0.778. Variant C5A A15U U64C has a yeast fitness of 0.615. With C4U U28A C66U the yeast fitness was 0.658. C4U G12C A20G U47A C49U A57U C61A gave a yeast fitness of 0.572. In the case of C4U G10C G23A U26C A43G U53A, the yeast fitness is reported as at most 0.5. C5A A14G C60G showed a yeast fitness of at most 0.5. For C4U G17A C34A A57U, the yeast fitness was at most 0.5. For C4U G56A U59C A65C A70G, the yeast fitness was at most 0.5. For C4U G12A A20G C22U C34U A37G, the yeast fitness was at most 0.5. Work on C4U U16A A20C yielded a yeast fitness of 0.58. Work on C4U U16A A20G yielded a yeast fitness of 0.665. With C5A A20C C22A A36C C55A A69U the yeast fitness was at most 0.5. With C4U G10C G17C C27G G38C U54G the yeast fitness was at most 0.5. Variant C5A A14C G23A C24G A36U G63A G68A has a yeast fitness of 0.579. Variant C4U G12C G51A A65C has a yeast fitness of at most 0.5. C4U G23A U26A A45C gave a yeast fitness of at most 0.5. C5A A20U C29A G68A showed a yeast fitness of at most 0.5. In the case of C4U U7A C62G, the yeast fitness is reported as at most 0.5. Variant C4U G18C A45C has a yeast fitness of at most 0.5. With C4U G18C G38A A40C A65G the yeast fitness was at most 0.5. Work on C4U U28A C30U A57G yielded a yeast fitness of 0.547. With C4U U13C C30G G48U A70U the yeast fitness was at most 0.5. With C4U G56A G67A the yeast fitness was 0.649. Variant C4U G18A A69U has a yeast fitness of 0.743. C4U U7A A20G C24A G51A gave a yeast fitness of at most 0.5.
